Results pooled from the literature.
Protocols differ between the studies behind these lines.
Target: Tyrosine-protein kinase Fyn (FYN, Homo sapiens, UniProt P06241)

Cc1ccc(C(=O)Nc2ccc(CN3CCN(C)CC3)c(C(F)(F)F)c2)cc1C#Cc1cnc2cccnn12  remaining activity (enzyme activity, inhibitor; 23.5 nM): 28%
CCN(CC)CCNC(=O)c1c(C)[nH]c(/C=C2\C(=O)Nc3ccc(F)cc32)c1C  inhibition (enzyme activity, inhibitor; 10 µM): 89%
Cc1cc(NC(=O)c2cccc3cc(-c4cccc5[nH]nc(N)c45)ccc23)ccc1F  activity vs control (enzyme activity, inhibitor; 0.1 µM): 88%
CNC(=O)c1cc(Oc2ccc(NC(=O)Nc3ccc(Cl)c(C(F)(F)F)c3)cc2)ccn1  inhibition (enzyme activity, inhibitor; 0.3 µM): -22%
CN([C@@H]1CCc2c(CC(=O)O)c3cc(S(C)(=O)=O)ccc3n2C1)S(=O)(=O)c1ccc(F)cc1  remaining binding (cell-free assay, competition with immobilised ligand; 1 µM): 99%
COc1cccc2c(NCc3ccccc3)nc(-n3c(N)nc4ccccc43)nc12  inhibition (target engagement in cells, inhibitor, chemoproteomics; 20 mM): -15.9%
CCN(CC)CCNC(=O)c1c(C)[nH]c(/C=C2\C(=O)Nc3ccc(Cl)cc32)c1C  remaining activity (enzyme activity, inhibitor; 0.5 µM): 28.4%
Cc1ccc(C(=O)NCc2ccsc2)cc1C#Cc1cn(C(C)C)c2ncnc(N)c12  activity vs control (enzyme activity, inhibitor; 1 µM): 3%
O=c1c2ccccc2[nH]c(=S)n1CCN1CCC(=C(c2ccc(F)cc2)c2ccc(F)cc2)CC1  remaining activity (enzyme activity, inhibitor; 0.5 µM): 102%
Cc1cc(NC(=O)c2cccc(S(F)(F)(F)(F)F)c2)cc(-n2ccn3nc(-c4cccnc4)cc23)c1  remaining binding (cell-free assay, competition with immobilised ligand; 1 µM): 81.3%
COc1cc2ncnc(Nc3ccc(Oc4ccccc4)cc3C)c2cc1OC  inhibition (enzyme activity, inhibitor; 1 µM): 83%
COc1cc(Cl)c(C(=O)N[C@@H](CN[C@H]2CC[C@@H](N)CC2)Cc2ccc(C#N)cc2)cc1-c1ccc(CN[C@H](C)c2ccc(C)cc2)o1  remaining activity (enzyme activity, inhibitor; 1 µM): 104%
CC(=O)c1c(NS(C)(=O)=O)c2cc(-c3ccc(Cl)cc3)c(-c3ccc(Cl)cc3Cl)nc2n(C)c1=O  remaining binding (cell-free assay, competition with immobilised ligand; 1 µM): 92%
O=C1c2ccccc2-c2n[nH]c3cccc1c23  activity vs control (enzyme activity, inhibitor; 0.5 µM): 93.2%
Cn1cnc(Br)c1C1=CN(c2ncnc3[nH]cnc23)CCS1  inhibition (enzyme activity, inhibitor, radiometric; 50 nM): 21.6%
Cc1nc(Cc2cccc(C(F)(F)F)c2)sc1-c1ccc(C(N)=O)nc1  remaining binding (cell-free assay, competition with immobilised ligand; 1 µM): 100%
CCCS(=O)(=O)Nc1ccc(F)c(C(=O)c2c[nH]c3ncc(-c4ccc(Cl)cc4)cc23)c1F  inhibition (enzyme activity, inhibitor; 1 µM): < 20%
CCCOc1ccc(OC)c(F)c1C(=O)c1ccc(C(=O)N[C@@H]2CNC[C@H]2NC(=O)c2ccc3[nH]ncc3c2)cc1  remaining activity (enzyme activity, inhibitor; 10 µM): 69%
CC/C(=N\NC(=O)NCc1cccc(O)c1)c1ccc(O)c(C)c1O  inhibition (enzyme activity, inhibitor; 0.1 µM): 0.5%
O=C1NC(=O)c2cc(Nc3ccc(F)cc3)c(Nc3ccc(F)cc3)cc21  remaining signal (cell-free assay; 0.5 µM): 99.4%
COc1ccc2cc(OCC3(C(=O)O)CN(C(=O)c4ccc(F)cc4)C3)ccc2c1  remaining binding (cell-free assay, competition with immobilised ligand; 1 µM): 100%
c1nc2c(Nc3ccc4c(c3)OCCO4)nc(Nc3ccc4c(c3)OCCO4)nc2[nH]1  activity vs control (enzyme activity, inhibitor; 10 µM): 8.7%
O=C(Nc1cnn(-c2csc(C(=O)NC3COC3)c2)c1)Nc1c(F)cccc1Cl  remaining activity (enzyme activity, inhibitor; 5 µM): 90.3%
CNc1cccc2cc(C(=O)Nc3ccc(C(=O)O)cc3)c(=O)[nH]c12  inhibition (enzyme activity, inhibitor; 10 µM): 6.9%
CC(C)(C)c1nc2c(s1)c1nc(N)ncc1c1ccc(NS(=O)(=O)c3c(F)cccc3F)c(F)c12  remaining activity (enzyme activity, inhibitor, radiometric; 1 µM): 97%
Cc1sc(C(=O)NC2COC2)cc1-n1cc(NC(=O)Nc2c(F)cccc2Cl)cn1  remaining activity (enzyme activity, inhibitor; 10 µM): 99.8%
CNC(=O)Nc1ccc2c(c1)CC[C@@]21OC(=O)N(CC(=O)N(Cc2ccc(F)cc2)[C@@H](C)C(F)(F)F)C1=O  remaining binding (cell-free assay, competition with immobilised ligand; 1 µM): 100%
C#Cc1cccc(Nc2ncnc3cc(OCCOC)c(OCCOC)cc23)c1  remaining signal (cell-free assay; 0.5 µM): 94.7%
CCOC(=O)c1cc2cc(-c3cc(C(=O)NCc4ccc(C(=O)O)cc4)nn3C)ccc2[nH]1  remaining binding (cell-free assay, competition with immobilised ligand; 0.1 µM): 100%
COc1cc2ncnc(Nc3ccc(F)c(Cl)c3)c2cc1OCCCN1CCOCC1  remaining signal (cell-free assay; 0.5 µM): 92.2%
CC(=O)Nc1c(C(C)=O)c(=O)n(C)c2nc(-c3ccc(Cl)cc3Cl)c(-c3ccc(Cl)cc3)cc12  remaining binding (cell-free assay, competition with immobilised ligand; 1 µM): 100%
CNCc1ccc(-c2cc(-c3nc(-c4ccc(S(=O)(=O)C(C)C)cc4)cnc3N)on2)cc1  inhibition (enzyme activity, inhibitor; 0.4 µM): 9%
